Assay outcomes: PubChem, Broad Institute
Xi reactivation – activators of inactive X chromosome reactivation, primary screen, imaging, XiGFP fibroblasts, GFP high-content imaging, set 2 | XiGFP mouse fibroblasts, % GFP-positive cells imaging, 3 d; cells co-treated with 5-aza-dC sensitizer; scaled so ellipticine positive control = 100% | activation, % at 7.58 µM | hit rate 0.055% among 360,000 | AID 743238, 2013;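 active = mean normalized replicate activation at least 10% and every replicate at or above 10%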;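 also: 0% = median of on-plate neutral control wells and 100% = ellipticine 6 µM median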
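Schedule: 3 d treatment, 15 min room-temperature fixation; system: 68-5-11 XiGFP fibroblast line; buffer or medium: DMEM plus 5-aza-dC sensitizer; control set: ellipticine 6 µM positive control; compound: one concentration, pinned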
E-sel inducer – E-selectin induction in HUVECs, primary screen, imaging, HUVEC, immunofluorescence imaging, single point; P16581; normalized: neutral wells 0, TNF-alpha wells 100; activation, % at 7.58 µM; hit rate 0.37% among 260,000; AID 686992, 2013;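 active = mean E-selectin-positive cell signal at least 10% of the positive control, reached in at least 60% of replicates, without over 20% cell loss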
Target sequence (P16581 whole entry, looked up): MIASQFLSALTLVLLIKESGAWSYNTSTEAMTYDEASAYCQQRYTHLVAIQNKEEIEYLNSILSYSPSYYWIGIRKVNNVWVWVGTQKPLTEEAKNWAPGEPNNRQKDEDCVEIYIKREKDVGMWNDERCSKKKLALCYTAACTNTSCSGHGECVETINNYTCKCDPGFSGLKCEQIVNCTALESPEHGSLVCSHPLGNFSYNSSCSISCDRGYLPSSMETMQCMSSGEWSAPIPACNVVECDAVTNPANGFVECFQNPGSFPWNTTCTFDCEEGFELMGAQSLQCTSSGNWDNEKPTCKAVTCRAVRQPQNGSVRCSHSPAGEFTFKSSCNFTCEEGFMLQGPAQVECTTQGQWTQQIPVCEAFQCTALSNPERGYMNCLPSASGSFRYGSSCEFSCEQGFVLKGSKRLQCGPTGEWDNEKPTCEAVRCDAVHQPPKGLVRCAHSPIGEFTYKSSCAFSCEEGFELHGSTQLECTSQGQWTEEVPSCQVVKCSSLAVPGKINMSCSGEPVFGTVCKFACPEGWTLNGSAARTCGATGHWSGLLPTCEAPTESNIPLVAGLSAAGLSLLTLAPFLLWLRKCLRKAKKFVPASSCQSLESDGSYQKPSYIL
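Read-out basis: % PE-positive cells; Test system: HUVEC primary endothelial cells; Technique: immunofluorescence imaging; Dosing: single-point compound dose.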
F508del corr – F508del CFTR correction, initial screen, CFBE line, single point | CFBE cells, YFP halide quenching; stimulated with forskolin plus potentiator P3; % fluorescence drop versus neutral controls | activity (quench increase), % at 7.58 µM | hit rate 0.36% among 350,000 | AID 720511, 2013;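 active = mean added fluorescence quench of at least 8% versus neutral control, with both replicates also reaching 8%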;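 also: cells transiently co-express mutant CFTR-F508del with the halide-sensitive YFP; corrector assay measuring rescue of mutant channel to the surface after 24 h compound exposure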
Numbers without * were called inactive; / = not tested or not shown; ! = not active in a repeat. Most compounds without a hit are left out; they make up all but 0.61% or so of the library.

SMILES | Xi reactivation | E-sel inducer | F508del corr
C[C@H]1CN([C@@H](C)CO)C(=O)c2cccc(NS(=O)(=O)c3ccccc3)c2O[C@@H]1CN(C)Cc1ccccc1 | -1 | 0 | 0
Cc1ccc(NC(=O)CN2C(=O)NC3(CCCCCC3)C2=O)cc1Cl | 0 | 1 | 3
CCC(C)NC(=O)CSc1nc2c(sc(=S)n2-c2cc(Cl)ccc2OC)c(=O)[nH]1 (centres undefined) | 0 | 0 | 2
CC(C)c1cn(CC[C@H]2CC[C@H](NC(=O)c3cccc(F)c3)[C@H](CO)O2)nn1 | 1 | 0 | 0
CC(C)CN(C(=O)COc1ccc2ccc(=O)oc2c1)C1CCS(=O)(=O)C1 (centres undefined) | 0 | / | -4
COc1ccc(S(=O)(=O)Nc2ccc3c(c2)C(=O)N([C@H](C)CO)C[C@H](C)[C@H](CN(C)C(=O)Nc2c(C)noc2C)OCCCC[C@H](C)O3)cc1 | 0 | 0 | -3
Cc1ccc(OCC(=O)Nc2ccc(CN3CCCCC3)cc2)c(C)c1 | 0 | / | 8.3*
CN1C(=O)c2cc(NC(=O)Nc3ccccc3F)ccc2OC[C@@H]2O[C@@H](CC(=O)NCc3ccc(-c4ccccc4)cc3)CC[C@H]21 | 0 | 0 | -6
O=C(NC1CCC1)[C@@H]1[C@@H](CO)[C@@H]2Cn3c(ccc(-c4ccccc4F)c3=O)[C@@H]2N1Cc1ccccn1 | 0 | -1 | -3
C[C@@H](NC(=O)C[C@H]1CC[C@@H]2[C@H](COC[C@H](O)CN2C)O1)c1ccccc1 | 0 | 0 | -2
COc1ccc(-c2ccc3c(c2)[C@H]2[C@H](CCN2S(=O)(=O)c2ccc(OC)cc2)[C@@H](CO)N3)cc1 | 0 | 2 | 20*
CCNC(=O)C[C@H]1CC[C@H]2[C@@H](COc3ccc(NC(=O)Nc4cccc(F)c4)cc3C(=O)N2C)O1 | 0 | 0 | 2
Cc1noc(C)c1S(=O)(=O)N(C)C[C@@H]1Oc2ccc(NC(=O)NC(C)C)cc2CC(=O)N([C@H](C)CO)C[C@@H]1C | 0 | 0 | 0
O=C(NC1CCCc2c1cnn2-c1cc(F)cc(F)c1)c1ccccn1 (centres undefined) | 0 | 0 | 0
COc1cc(OC)c2c(-c3cccc(-c4ccc(C(F)(F)F)cc4)c3)cc(=O)oc2c1 | 0 | / | 2
C[C@@H](NC(=O)C[C@H]1C[C@@H]2c3cc(NC(=O)C4CCOCC4)ccc3O[C@@H]2[C@H](CO)O1)c1ccccc1 | 0 | 0 | -1
O=C(/C=C/c1ccco1)NC(=S)Nc1nc(-c2ccc3ccccc3c2)cs1 | 0 | / | 12*
CO[C@H]1CN(C)C(=O)c2cc(NC(=O)C3CC3)ccc2OC[C@@H](C)N(Cc2ccc(F)cc2)C[C@H]1C | 0 | 0 | -1
CCCCC(=O)NC(c1ccc(C(C)C)cc1)c1ccc2cccnc2c1O (centres undefined) | 0 | 0 | -5
C[C@@H]1CCCCO[C@@H](CN(C)C(=O)CCC(F)(F)F)[C@H](C)CN([C@H](C)CO)C(=O)c2cc(NS(=O)(=O)c3ccc(Cl)cc3)ccc2O1 | 0 | 0 | 4
CC1C=NC(S(=O)(=O)N2CC[C@H]3[C@@H](CO)N(C)c4ccc(-c5cccc(F)c5)cc4[C@H]32)=N1 (some centres undefined) | 0 | 0 | -2
Cn1cc(C(N)=O)c2ccccc21 | / | / | -1
Cc1ccc(-c2ccc3c(c2)O[C@@H](CN(C)C(=O)Nc2ccc(F)cc2)[C@@H](C)CN([C@@H](C)CO)S3(=O)=O)cc1 | 0 | 0 | 8.5*
O=C(c1ccccn1)N1CC2(C1)[C@H](c1ccccc1)[C@@H](CO)N2C(=O)C1CCCC1 | 0 | 0 | 1
O=C([C@H]1[C@H](CO)[C@H]2Cn3c(ccc(C4=CCCC4)c3=O)[C@@H]1N2C(=O)c1ccccc1)N1CCOCC1 | 0 | -1 | 3
SMILES | Xi reactivation | E-sel inducer | F508del corr
CCOC1=C/C(=C/c2c(N)n3nc(S(=O)(=O)CC)sc3nc2=O)C=CC1=O | 0 | 7 | 9.9*
CCC(=O)N(C)C[C@H]1Oc2ncc(Br)cc2C(=O)N([C@@H](C)CO)C[C@@H]1C | -1 | 73* | -1
O=C(CCCn1c(=O)c2ccccc2n(CC(=O)N2CCN(c3ccccc3)CC2)c1=O)NCc1ccco1 | / | 43* | 2
CCOC(=O)N1CCN=C1SCc1ccc(Cl)c(Cl)c1 | 0 | 119* | -2
O=S(=O)(c1ccccc1)N1CC2(C1)[C@H](c1ccccc1)[C@@H](CO)N2CC1CC1 | 0 | 0 | 1
CC(C)CN(CCCNC(=O)CN1C(=O)CSc2ccc(S(=O)(=O)N3CCOCC3)cc21)CC(C)C | 0 | -3 | 10*
Nc1ccccc1N1C(=O)c2cccc3cccc(c23)C1=O | 0 | / | 3
Cc1ccc(S(=O)(=O)Nc2cc(C)cc(CCNC=O)c2C)cc1 | 1 | 0 | 9.6*
O=C(N/N=C/c1cc(Br)cc(Cl)c1O)c1ccc2c(c1)OCO2 | 0 | / | 12*
Cc1c(C)c2c(OCC(=O)N3CCC(O)CC3)cc3c(c2oc1=O)CCC(C)(C)O3 | / | / | 9.2*
C[C@H](NC(=O)C[C@@H]1CC[C@@H](NC(=O)C2CC2)[C@@H](CO)O1)c1ccccc1 | -1 | 0 | 0
Cc1ccc(S(=O)(=O)NC(Cc2ccccc2)C(=O)O)cc1C (centres undefined) | 0 | 59* | -1
COc1ccc(S(=O)(=O)N(C)C[C@H]2Oc3ncc(/C=C/c4ccccc4)cc3C(=O)N([C@H](C)CO)C[C@H]2C)cc1 | -1 | 1 | 1
O=C(CN1CCOCC1)N1[C@H](CO)[C@H]2c3ccccc3NC[C@H]21 | 0 | 1 | -1
C[C@@H]1CN([C@H](C)CO)C(=O)c2cc(NS(=O)(=O)c3ccc(Cl)cc3)ccc2O[C@@H]1CN(C)Cc1ccc(-c2ccccc2)cc1 | 0 | 0 | 9.4*
O=C(COc1ccc(Cl)cc1)OCC(=O)c1ccc[nH]1 | 0 | 4 | 7
Cc1nn(C)c(C)c1N1C(=O)c2cccc3c(N)ccc(c23)C1=O | 1 | 3 | /
CCOc1ccc2[nH]cc(S(=O)(=O)c3ccc(C)cc3)c(=O)c2c1 | 0 | 2 | 4
C[C@@H]1CN([C@@H](C)CO)C(=O)c2cc(C3=CCCC3)cnc2O[C@H]1CN(C)C(=O)C1CCC1 | -1 | 0 | 0
C/C(=N\NC(=O)c1cc(C(C)C)[nH]n1)c1ccco1 | 0 | 27* | /
COc1ccc(C#Cc2ccc([C@H]3[C@H]4CN(Cc5ccccc5F)CCCCN4[C@H]3CO)cc2)cc1 | 0 | 0 | -2
CC(=O)N1Cc2cc(C(=O)NCC(F)(F)F)nc(-c3cccc(-c4cccnc4)c3)c2[C@@H]1CCO | 1 | 2 | 8.9*!
